{"source": "ChEMBL document CHEMBL4152184", "about": "“NB 06: From a simple lysosomotropic aSMase inhibitor to tools for elucidating the role of lysosomes in signaling apoptosis and LPS-induced inflammation” (Eur J Med Chem, 2018)", "format_in_all_cases": "functional", "key": {"[1]": {"system": "MONO-MAC-6", "assay": "Downregulation of CCL4 mRNA expression level in human MONO-MAC-6 cells at 5 uM incubated for 30 mins measured after 6 hrs by oligonucleotide array hybridization assay relative to control", "outline": "(§1)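 Total RNA was isolated, transcribed and labeled with DY-647 dye, then co-hybridized with DY-548-labeled cDNA from untreated cells on an inflammation oligonucleotide chip (780 gene probes). Differential expression >1.5 was taken as significant.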"}, "[2]": {"system": "MONO-MAC-6", "assay": "Downregulation of PTX3 mRNA expression level in human MONO-MAC-6 cells at 5 uM incubated for 30 mins measured after 2 hrs by oligonucleotide array hybridization assay relative to control", "outline": "as §1"}, "[3]": {"system": "MONO-MAC-6", "assay": "Upregulation of CXCL2 mRNA expression level in LPS-stimulated human MONO-MAC-6 cells at 5 uM preincubated for 30 mins followed by LPS stimulation measured after 4 hrs by oligonucleotide array hybridization assay (reference value: 13.17)"}, "[4]": {"system": "MONO-MAC-6", "assay": "Upregulation of ICAM1 mRNA expression level in LPS-stimulated human MONO-MAC-6 cells at 5 uM preincubated for 30 mins followed by LPS stimulation measured after 1 hr by oligonucleotide array hybridization assay (reference value: 1.17)"}}}
{"compound": "COc1ccc(CCN(C)CCCn2c3ccccc3c3ccccc32)cc1", "values": [{"measurement": "fold change (FC)", "setting": "[1]", "result": 7.41}, {"measurement": "fold change (FC)", "setting": "[2]", "result": 1.61}, {"measurement": "fold change (FC)", "setting": "[3]", "result": 5.82}, {"measurement": "fold change (FC)", "setting": "[4]", "result": 1.11}]}
